Assay results taken from ChEMBL document CHEMBL4373711, “Development of 3,5-Dinitrophenyl-Containing 1,2,4-Triazoles and Their Trifluoromethyl Analogues as Highly Efficient Antitubercular Agents Inhibiting Decaprenylphosphoryl-β-d-ribofuranose 2'-Oxidase” (J Med Chem, 2019).
≈ marks a conversion by molar mass, not a printed value.

Columns and labels:
Format in all cases: functional
[1] = test system: Mycobacterium tuberculosis; assay: Antimycobacterial activity against Mycobacterium tuberculosis H37Rv CNCTC My 331/88 after 14 days; conditions: H37Rv CNCTC My 331/88, 336 h
Summary of the method: (§1)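 M. tuberculosis strains (H37Rv and clinical MDR/XDR isolates) tested by microdilution in Šula's semisynthetic medium. Compounds were dissolved in DMSO and tested at 32 to 0.03 µM in twofold steps. Inoculum was a 1.0 McFarland suspension diluted 10-3. Plates were incubated at 37 °C and read at 14 and 21 days.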

Mycobacterium avium [2] = assay: Antimycobacterial activity against Mycobacterium avium CNCTC My 330/88 after 21 days; conditions: CNCTC My 330/88, 504 h
Summary of the method: (§2)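 M. avium was tested by microdilution in Šula's semisynthetic medium, with compounds dissolved in DMSO and serially diluted from 1000 down to 1. Inoculum was a 1.0 McFarland suspension diluted 10-5. Plates were incubated at 37 °C and read at 14 and 21 days. […] Isoniazid and rifampicin served as standards.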

Mycobacterium kansasii [3] = assay: Antimycobacterial activity against Mycobacterium kansasii CNCTC My 235/80 after 21 days; conditions: CNCTC My 235/80, 504 h
Summary of the method: (§3)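 Microdilution in Šula's semisynthetic medium; compounds in DMSO at 32–0.03 µM. Inoculum from 1.0 McFarland suspension diluted 10-4. […] Isoniazid and rifampicin as reference drugs.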

Mycobacterium kansasii [4] = assay: Antimycobacterial activity against Mycobacterium kansasii CNCTC My 235/80 after 7 days; conditions: CNCTC My 235/80, 168 h; summary of the method: as §3
Mycobacterium avium [5] = assay: Antimycobacterial activity against Mycobacterium avium CNCTC My 330/88 after 14 days; conditions: CNCTC My 330/88, 336 h; summary of the method: as §2
Mycobacterium kansasii [6] = assay: Antimycobacterial activity against Mycobacterium kansasii 6509/96 after 14 days; conditions: 6509/96, 336 h; summary of the method: as §3
Mycobacterium kansasii [7] = assay: Antimycobacterial activity against Mycobacterium kansasii CNCTC My 235/80 after 14 days; conditions: CNCTC My 235/80, 336 h; summary of the method: as §3
Mycobacterium kansasii [8] = assay: Antimycobacterial activity against Mycobacterium kansasii 6509/96 after 7 days; conditions: 6509/96, 168 h; summary of the method: as §3
Mycobacterium kansasii [9] = assay: Antimycobacterial activity against Mycobacterium kansasii 6509/96 after 21 days; conditions: 6509/96, 504 h; summary of the method: as §3
[10] = test system: Mycobacterium tuberculosis; assay: Antimycobacterial activity against Mycobacterium tuberculosis H37Rv CNCTC My 331/88 after 21 days; conditions: H37Rv CNCTC My 331/88, 504 h; summary of the method: as §1

SMILES	MIC99 [1]	MIC99 (Mycobacterium avium [2])	MIC99 (Mycobacterium kansasii [3])	MIC99 (Mycobacterium kansasii [4])	MIC99 (Mycobacterium avium [5])	MIC99 (Mycobacterium kansasii [6])	MIC99 (Mycobacterium kansasii [7])	MIC99 (Mycobacterium kansasii [8])	MIC99 (Mycobacterium kansasii [9])	MIC99 [10]
O=[N+]([O-])c1cc(CSc2nnc(-c3ccccc3)[nH]2)cc([N+](=O)[O-])c1	2 µM (≈ 0.715 µg/mL)	125 µM (≈ 44.7 µg/mL)	8 µM (≈ 2.86 µg/mL)	4 µM (≈ 1.43 µg/mL)	62 µM (≈ 22.2 µg/mL)	8 µM (≈ 2.86 µg/mL)	8 µM (≈ 2.86 µg/mL)	4 µM (≈ 1.43 µg/mL)	16 µM (≈ 5.72 µg/mL)	4 µM (≈ 1.43 µg/mL)
Cc1ccc(-c2nnc(SCc3cc([N+](=O)[O-])cc([N+](=O)[O-])c3)n2Cc2ccccc2)cc1	4 µM (≈ 1.85 µg/mL)	250 µM (≈ 115 µg/mL)	4 µM (≈ 1.85 µg/mL)	4 µM (≈ 1.85 µg/mL)	250 µM (≈ 115 µg/mL)	4 µM (≈ 1.85 µg/mL)	4 µM (≈ 1.85 µg/mL)	4 µM (≈ 1.85 µg/mL)	4 µM (≈ 1.85 µg/mL)	4 µM (≈ 1.85 µg/mL)
O=[N+]([O-])c1cc(Cn2c(SCc3ccc(Cl)cc3)nnc2-c2ccccc2)cc([N+](=O)[O-])c1	8 µM (≈ 3.86 µg/mL)	250 µM (≈ 120 µg/mL)	16 µM (≈ 7.71 µg/mL)	4 µM (≈ 1.93 µg/mL)	250 µM (≈ 120 µg/mL)	32 µM (≈ 15.4 µg/mL)	8 µM (≈ 3.86 µg/mL)	16 µM (≈ 7.71 µg/mL)	32 µM (≈ 15.4 µg/mL)	16 µM (≈ 7.71 µg/mL)
CCn1c(SCc2cc([N+](=O)[O-])cc([N+](=O)[O-])c2)nnc1-c1ccccc1	2 µM (≈ 0.771 µg/mL)	250 µM (≈ 96.4 µg/mL)	4 µM (≈ 1.54 µg/mL)	2 µM (≈ 0.771 µg/mL)	250 µM (≈ 96.4 µg/mL)	4 µM (≈ 1.54 µg/mL)	2 µM (≈ 0.771 µg/mL)	2 µM (≈ 0.771 µg/mL)	4 µM (≈ 1.54 µg/mL)	4 µM (≈ 1.54 µg/mL)
O=[N+]([O-])c1cc(CSc2nnc(-c3ccccc3)n2-c2ccccc2)cc([N+](=O)[O-])c1	4 µM (≈ 1.73 µg/mL)	> 1000 µM	8 µM (≈ 3.47 µg/mL)	2 µM (≈ 0.867 µg/mL)	> 1000 µM	4 µM (≈ 1.73 µg/mL)	4 µM (≈ 1.73 µg/mL)	2 µM (≈ 0.867 µg/mL)	8 µM (≈ 3.47 µg/mL)	4 µM (≈ 1.73 µg/mL)
NNC(=O)c1ccncc1 [ISONIAZID]		> 250 µM	> 250 µM	> 250 µM	> 250 µM	4 µM (≈ 0.549 µg/mL)	> 250 µM	2 µM (≈ 0.274 µg/mL)	4 µM (≈ 0.549 µg/mL)	
COc1ccc(CSc2nnc(-c3ccccc3)n2Cc2cc([N+](=O)[O-])cc([N+](=O)[O-])c2)cc1	16 µM (≈ 7.64 µg/mL)	250 µM (≈ 119 µg/mL)		> 32 µM	250 µM (≈ 119 µg/mL)	> 32 µM	> 32 µM	> 32 µM		16 µM (≈ 7.64 µg/mL)
O=[N+]([O-])c1ccc(-c2nnc(SCc3cc([N+](=O)[O-])cc([N+](=O)[O-])c3)n2Cc2ccccc2)cc1	4 µM (≈ 1.97 µg/mL)	250 µM (≈ 123 µg/mL)	4 µM (≈ 1.97 µg/mL)	2 µM (≈ 0.985 µg/mL)	250 µM (≈ 123 µg/mL)	4 µM (≈ 1.97 µg/mL)	4 µM (≈ 1.97 µg/mL)	2 µM (≈ 0.985 µg/mL)	8 µM (≈ 3.94 µg/mL)	4 µM (≈ 1.97 µg/mL)
Cc1ccc(-c2nnc(SCc3cc([N+](=O)[O-])cc(C(F)(F)F)c3)n2Cc2ccccc2)cc1	> 32 µM	250 µM (≈ 121 µg/mL)	> 32 µM	> 32 µM	250 µM (≈ 121 µg/mL)	> 32 µM	> 32 µM	> 32 µM	> 32 µM	> 32 µM
O=[N+]([O-])c1cc(CSc2nnc(-c3ccccc3)n2Cc2ccc(Br)cc2)cc([N+](=O)[O-])c1	2 µM (≈ 1.05 µg/mL)	250 µM (≈ 132 µg/mL)	4 µM (≈ 2.11 µg/mL)	2 µM (≈ 1.05 µg/mL)	250 µM (≈ 132 µg/mL)	4 µM (≈ 2.11 µg/mL)	4 µM (≈ 2.11 µg/mL)	2 µM (≈ 1.05 µg/mL)	4 µM (≈ 2.11 µg/mL)	2 µM (≈ 1.05 µg/mL)
